From ChEMBL document CHEMBL3085645, “Design, synthesis and biological evaluation of phosphorodiamidate prodrugs of antiviral and anticancer nucleosides” (Eur J Med Chem, 2013)

What was measured:
Felid alphaherpesvirus 1 = assay: Antiviral activity against Feline herpesvirus infected in cat CRFK cells assessed as inhibition of virus-induced cytopathicity; format: functional, organism-based; conditions: Felid alphaherpesvirus 1, CRFK
Human alphaherpesvirus 1 [1] = assay: Antiviral activity against acyclovir-resistant thymidine kinase-deficient Herpes simplex virus 1 KOS infected in HEL cells assessed as inhibition of virus-induced cytopathicity; format: functional, organism-based; conditions: Human alphaherpesvirus 1, KOS
L1210 = assay: Cytostatic activity against mouse L1210 cells assessed as growth inhibition after 2 days by particle counting analysis; format: functional, cell-based; conditions: L1210, 48 h
Summary of the method: (§1)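 Tumor cells seeded and exposed to a range of compound concentrations. Cell number counted with a particle counter after 2 days (L1210, L1210/TK) or 3 days (CEM, CEM/TK, HeLa, HeLa TK, Caco-2, Colo-320).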

HeLa [2] = assay: Cytostatic activity against thymidine kinase-deficient human HeLa cells assessed as growth inhibition after 3 days by particle counting analysis; format: functional, cell-based; conditions: 72 h; summary of the method: as §1
CCRF-CEM = assay: Cytostatic activity against human CEM cells assessed as growth inhibition after 3 days by particle counting analysis; format: functional, cell-based; conditions: 72 h; summary of the method: as §1
Human alphaherpesvirus 1 [3] = assay: Antiviral activity against Herpes simplex virus 1 KOS infected in HEL cells assessed as inhibition of virus-induced cytopathicity; format: functional, organism-based; conditions: Human alphaherpesvirus 1, KOS
[4] = Prodrug conversion assessed as carboxypeptidase Y (unknown origin)-mediated (S)-2-((((2R,3S,4R,5R)-5-(5-amino-4-carbamoyl-1H-imidazol-1-yl)-3,4-dihydroxytetrahydrofuran-2-yl)methoxy)oxidophosphorylamino)propanoate formation at 4.8 mg measured after 24 hrs by 31P-NMR analysis; format: ADME; conditions: human
Summary of the method: (§2)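 Prodrug incubated with carboxypeptidase Y in d6-acetone/Trizma buffer (pH 7.6); conversion followed over time by 31P NMR.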

HeLa [5] = assay: Cytostatic activity against human HeLa cells assessed as growth inhibition after 3 days by particle counting analysis; format: functional, cell-based; conditions: 72 h; summary of the method: as §1
[6] = Cytotoxicity against HEL cells; format: cell-based; conditions: human
Human alphaherpesvirus 2 = assay: Antiviral activity against Herpes simplex virus 2 G infected in HEL cells assessed as inhibition of virus-induced cytopathicity; format: functional, organism-based; conditions: Human alphaherpesvirus 2, strain G
MT4 = assay: Cytotoxicity against human MT4 cells assessed as cell viability by propidium iodide staining-based cell counting analysis
Summary of the method: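 MT-4 cultures, untreated or treated, were counted on an automated cell counter. Total and dead cells were enumerated by propidium iodide-based assay.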

[7] = Prodrug conversion assessed as carboxypeptidase Y (unknown origin)-mediated metabolite formation lacking one ester moiety at 5 mg measured every 5 mins for 24 hrs by 31P-NMR analysis; format: ADME; conditions: human; summary of the method: as §2
[8] = Chemical stability in d6 acetone/trizma buffer at 5 mg in absence of carboxypeptidase Y; format: physicochemical
Summary of the method: (§3)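 Prodrug kept in d6-acetone plus Trizma buffer (pH 7.6) without carboxypeptidase Y; integrity followed by 31P NMR.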

Hepatitis C virus = assay: Antiviral activity against Hepatitis C virus genotype 1b infected in human HuH7 cells assessed as inhibition of viral replication; format: functional, organism-based, Hepacivirus hominis; conditions: Huh-7, read-out: EC50
[9] = Chemical stability in d6 acetone/trizma buffer at 4.8 mg in absence of carboxypeptidase Y; format: physicochemical; summary of the method: as §3
[10] = test system: Human immunodeficiency virus 1; assay: Antiviral activity against HIV1 infected in human MT4 cells assessed as p24 production after 3 days; conditions: Human immunodeficiency virus 1, MT4, 72 h
[11] = Prodrug conversion assessed as carboxypeptidase Y (unknown origin)-mediated (8S)-1-(2-amino-6-oxo-1,6-dihydro-9H-purin-9-yl)-8-methyl-6-oxido-2,5-dioxa-7-aza-6-phosphanonan-9-oate 6-oxide formation at 5 mg measured after 7.5 hrs by 31P-NMR analysis; format: ADME; conditions: human; summary of the method: as §2

SMILES | EC50 (Felid alphaherpesvirus 1) | EC50 (Human alphaherpesvirus 1 [1]) | IC50 (L1210) | IC50 (HeLa [2]) | IC50 (CCRF-CEM) | EC50 (Human alphaherpesvirus 1 [3]) | Drug metabolism [4] | IC50 (HeLa [5]) | MCC [6] | EC50 (Human alphaherpesvirus 2) | CC50 (MT4) | Drug metabolism [7] | Stability [8] | EC50 (Hepatitis C virus) | Stability [9] | EC50 [10] | Drug metabolism [11]
C[C@H](NP(=O)(N[C@@H](C)C(=O)OCC(C)(C)C)OC[C@H]1O[C@@H](n2cnc(C(N)=O)c2N)[C@H](O)[C@@H]1O)C(=O)OCC(C)(C)C | > 100 µM | > 100 µM | > 250 µM | > 250 µM | > 250 µM | > 100 µM | Not Active | > 250 µM | > 100 µM | > 100 µM | – | – | – | – | – | – | –
C[C@H](NP(=O)(N[C@@H](C)C(=O)OCc1ccccc1)OCCOCn1cnc2c(=O)[nH]c(N)nc21)C(=O)OCc1ccccc1 | > 100 µM | 25 µM | – | – | – | 18 µM | – | – | > 100 µM | 16 µM | 34.9 µM | Active | Stable | > 100 µM | Stable | 2.01 µM | Active
C[C@H](NP(=O)(N[C@@H](C)C(=O)OCC(C)(C)C)OCCOCn1cnc2c(=O)[nH]c(N)nc21)C(=O)OCC(C)(C)C | > 100 µM | 20 µM | – | – | – | 33 µM | – | – | > 100 µM | 40 µM | 82.8 µM | – | – | > 100 µM | – | 4.07 µM | –
